Test results: ChEMBL document CHEMBL5705899 (Biochem J, 2014)
Active and inactive are the calls of the source. No cut-off for these calls is given here.

Tests used:
[1] = biological target: MAP kinase-activated protein kinase 5 (Homo sapiens) (UniProt Q8IW41); experiment: Inhibition of human MAPKAPK5 at 1 uM using RBER-CHKtide as substrate in presence of 33P-ATP by ProQinase assay
[2] = biological target: Phosphatidylinositol 5-phosphate 4-kinase type-2 alpha (Homo sapiens) (UniProt P48426); experiment: Inhibition of recombinant human N-terminal His6-tagged PIP5K2alpha (1 to 406 residues) expressed in Escherichia coli at 1 uM using diC8 PI(5)P as substrate incubated for 40 mins by ADP-Glo assay
[3] = biological target: CDK8/Cyclin C (Homo sapiens) (UniProt P49336+P24863); experiment: Inhibition of human CDK8/CyclinC at 1 uM using RBER-CHKtide as substrate in presence of 33P-ATP by ProQinase assay; format: protein-complex assay
[4] = biological target: Fibroblast growth factor receptor 4 (Homo sapiens) (UniProt P22455); experiment: Inhibition of human FGFR4 at 1 uM using polyEy as substrate in presence of 33P-ATP by ProQinase assay
Chain of Fibroblast growth factor receptor 4 (Homo sapiens) (P22455 22-802 limits assumed): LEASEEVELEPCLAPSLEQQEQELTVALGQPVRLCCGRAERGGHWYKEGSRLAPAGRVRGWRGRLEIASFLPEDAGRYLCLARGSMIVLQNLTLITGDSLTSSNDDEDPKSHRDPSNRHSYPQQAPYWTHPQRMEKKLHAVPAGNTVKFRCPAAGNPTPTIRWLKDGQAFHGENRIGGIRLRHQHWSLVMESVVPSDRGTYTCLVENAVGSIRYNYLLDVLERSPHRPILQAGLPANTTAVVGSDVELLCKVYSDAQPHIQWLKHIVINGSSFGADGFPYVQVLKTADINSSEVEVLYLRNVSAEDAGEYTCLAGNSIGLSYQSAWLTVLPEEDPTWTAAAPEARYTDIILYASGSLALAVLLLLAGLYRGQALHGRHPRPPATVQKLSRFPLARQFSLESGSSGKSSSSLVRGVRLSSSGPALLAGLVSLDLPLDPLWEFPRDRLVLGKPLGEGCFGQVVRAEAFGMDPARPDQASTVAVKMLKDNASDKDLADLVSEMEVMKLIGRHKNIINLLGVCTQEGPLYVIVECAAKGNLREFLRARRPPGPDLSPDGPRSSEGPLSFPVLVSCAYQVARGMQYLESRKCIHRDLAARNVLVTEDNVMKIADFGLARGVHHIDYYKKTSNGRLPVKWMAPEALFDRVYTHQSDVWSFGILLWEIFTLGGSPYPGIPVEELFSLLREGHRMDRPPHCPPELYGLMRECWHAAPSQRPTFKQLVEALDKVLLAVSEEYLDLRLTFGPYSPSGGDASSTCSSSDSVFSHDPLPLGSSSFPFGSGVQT

[5] = biological target: Serine/threonine-protein kinase Sgk1 (Homo sapiens) (UniProt O00141); experiment: Inhibition of human SGK1 at 1 uM using RBER-GSK3 as substrate in presence of 33P-ATP by ProQinase assay
[6] = biological target: Inhibitor of nuclear factor kappa-B kinase subunit epsilon (Homo sapiens) (UniProt Q14164); experiment: Inhibition of human IKKepsilon at 1 uM using RBER-GSK3 as substrate in presence of 33P-ATP by ProQinase assay
[7] = biological target: Eukaryotic elongation factor 2 kinase (Homo sapiens) (UniProt O00418); experiment: Inhibition of recombinant human N-terminal GST-tagged EF2K (2 to 725 residues) expressed in Escherichia coli assessed as remaining activity at 1 uM using RKKFGESKTKTKEFL as substrate incubated for 30 mins in presence of [gamma-33P]ATP by filter binding method relative to control
[8] = biological target: Serine/threonine-protein kinase Sgk2 (Homo sapiens) (UniProt Q9HBY8); experiment: Inhibition of human SGK2 at 1 uM using RBER-GSK3 as substrate in presence of 33P-ATP by ProQinase assay
Chain of Serine/threonine-protein kinase Sgk2 (Homo sapiens) (Q9HBY8 whole entry): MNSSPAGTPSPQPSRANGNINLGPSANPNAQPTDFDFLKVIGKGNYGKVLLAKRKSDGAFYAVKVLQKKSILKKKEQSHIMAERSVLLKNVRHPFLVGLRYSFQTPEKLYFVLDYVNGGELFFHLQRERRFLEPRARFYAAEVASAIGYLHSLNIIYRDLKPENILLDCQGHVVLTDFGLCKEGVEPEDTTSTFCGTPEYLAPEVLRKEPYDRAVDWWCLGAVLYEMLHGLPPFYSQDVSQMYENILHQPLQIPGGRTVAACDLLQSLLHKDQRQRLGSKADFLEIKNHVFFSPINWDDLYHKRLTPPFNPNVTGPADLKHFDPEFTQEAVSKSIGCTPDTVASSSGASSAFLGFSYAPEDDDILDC

[9] = biological target: RAC-beta serine/threonine-protein kinase (Homo sapiens) (UniProt P31751); experiment: Inhibition of human AKT2 at 1 uM using RBER-GSK3 as substrate in presence of 33P-ATP by ProQinase assay
[10] = biological target: Tyrosine-protein kinase JAK2 (Homo sapiens) (UniProt O60674); experiment: Inhibition of human JAK2 at 1 uM using poly(Ala,Glu,Lys,Tyr) as substrate in presence of 33P-ATP by ProQinase assay
[11] = biological target: Serine/threonine-protein kinase PAK 2 (Homo sapiens) (UniProt Q13177); experiment: Inhibition of PAK2 (unknown origin) assessed as remaining activity at 1 uM relative to control
How it was run: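 Dundee panel of 140 protein kinases, tested at a single 1 μM concentration. Each assay was run in triplicate. Remaining activity is expressed relative to a control reaction without inhibitor, as mean ± S.D. Conditions for each kinase were those of the screening centre.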

[12] = biological target: Dual specificity tyrosine-phosphorylation-regulated kinase 3 (Homo sapiens) (UniProt O43781); experiment: Inhibition of human DYRK3 at 1 uM using RBER-IRStide as substrate in presence of 33P-ATP by ProQinase assay
[13] = biological target: Aurora kinase B (Homo sapiens) (UniProt Q96GD4); experiment: Inhibition of human AuroraB at 1 uM using bio-4xCHKT as substrate in presence of 33P-ATP by ProQinase assay
Chain of Aurora kinase B (Homo sapiens) (Q96GD4 whole entry): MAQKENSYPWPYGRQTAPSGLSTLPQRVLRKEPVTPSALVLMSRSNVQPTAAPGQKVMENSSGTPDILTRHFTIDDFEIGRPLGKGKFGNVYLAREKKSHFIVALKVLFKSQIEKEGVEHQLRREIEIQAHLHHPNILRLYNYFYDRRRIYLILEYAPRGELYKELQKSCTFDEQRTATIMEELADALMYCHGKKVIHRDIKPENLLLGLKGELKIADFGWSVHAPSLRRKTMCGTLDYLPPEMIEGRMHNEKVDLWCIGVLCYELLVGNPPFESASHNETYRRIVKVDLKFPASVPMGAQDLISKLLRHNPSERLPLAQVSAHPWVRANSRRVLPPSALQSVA

[14] = biological target: Myosin light chain kinase (Homo sapiens) (UniProt Q32MK0); experiment: Inhibition of human MYLK3 at 1 uM using RB-S6P as substrate in presence of 33P-ATP by ProQinase assay
[15] = biological target: Phosphatidylinositol 4-kinase type 2-alpha (Homo sapiens, UniProt Q9BTU6); experiment: Inhibition of human PI4K2A using PI/PS as substrate by ADP-Glo assay
[16] = biological target: Activated CDC42 kinase 1 (Homo sapiens) (UniProt Q07912); experiment: Inhibition of human ACK1 at 1 uM using polyEy as substrate in presence of 33P-ATP by ProQinase assay
[17] = biological target: Interferon-induced, double-stranded RNA-activated protein kinase (Homo sapiens) (UniProt P19525); experiment: Inhibition of human EIF2AK2 at 1 uM using RB-CTF as substrate in presence of 33P-ATP by ProQinase assay
[18] = biological target: Receptor-type tyrosine-protein kinase FLT3 (Homo sapiens) (UniProt P36888); experiment: Inhibition of human FLT3 at 1 uM using Poly(Ala,Glu,Lys,Tyr) as substrate in presence of 33P-ATP by ProQinase assay
Chain of Receptor-type tyrosine-protein kinase FLT3 (Homo sapiens) (P36888 whole entry, the tested form may be a part): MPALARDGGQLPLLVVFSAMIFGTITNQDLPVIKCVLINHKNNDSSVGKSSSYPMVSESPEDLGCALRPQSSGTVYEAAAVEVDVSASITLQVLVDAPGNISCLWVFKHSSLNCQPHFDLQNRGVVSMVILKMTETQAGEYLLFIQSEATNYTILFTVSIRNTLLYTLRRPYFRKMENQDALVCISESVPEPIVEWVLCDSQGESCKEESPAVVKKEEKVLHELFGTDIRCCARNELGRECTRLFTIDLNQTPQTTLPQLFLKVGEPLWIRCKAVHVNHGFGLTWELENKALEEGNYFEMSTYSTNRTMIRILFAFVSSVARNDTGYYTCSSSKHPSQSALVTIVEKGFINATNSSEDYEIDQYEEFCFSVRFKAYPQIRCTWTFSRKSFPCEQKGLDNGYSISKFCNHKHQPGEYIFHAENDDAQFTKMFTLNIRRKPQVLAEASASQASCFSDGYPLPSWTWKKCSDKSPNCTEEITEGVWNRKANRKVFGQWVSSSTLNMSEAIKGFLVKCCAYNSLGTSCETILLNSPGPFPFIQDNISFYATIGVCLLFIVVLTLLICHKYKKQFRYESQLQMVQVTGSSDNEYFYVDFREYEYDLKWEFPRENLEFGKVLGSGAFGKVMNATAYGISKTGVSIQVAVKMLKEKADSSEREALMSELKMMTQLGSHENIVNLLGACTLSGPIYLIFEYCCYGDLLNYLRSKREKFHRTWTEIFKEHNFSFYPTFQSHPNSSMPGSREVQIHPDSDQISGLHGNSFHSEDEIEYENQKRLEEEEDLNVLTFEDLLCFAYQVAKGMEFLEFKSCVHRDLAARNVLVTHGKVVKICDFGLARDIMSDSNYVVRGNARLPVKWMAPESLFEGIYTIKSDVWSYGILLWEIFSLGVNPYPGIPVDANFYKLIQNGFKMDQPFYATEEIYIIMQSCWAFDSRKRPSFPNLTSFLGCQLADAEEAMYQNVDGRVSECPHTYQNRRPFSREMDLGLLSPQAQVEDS

[19] = biological target: Vascular endothelial growth factor receptor 1 (Homo sapiens) (UniProt P17948); experiment: (§1) Inhibition of recombinant human N-terminal GST-tagged VEGFR1 (784 to 1338 residues) expressed in baculovirus infected Sf21 cells assessed as remaining activity at 1 uM using KKKSPGEYVNIEFG as substrate incubated for 30 mins in presence of [gamma-33P]ATP by filter binding method relative to control
[20] = biological target: Serine/threonine-protein kinase PLK1 (Homo sapiens) (UniProt P53350); experiment: Inhibition of human PLK1 at 1 uM using RBER-CHKtide as substrate in presence of 33P-ATP by ProQinase assay
Chain of Serine/threonine-protein kinase PLK1 (Homo sapiens) (P53350 whole entry): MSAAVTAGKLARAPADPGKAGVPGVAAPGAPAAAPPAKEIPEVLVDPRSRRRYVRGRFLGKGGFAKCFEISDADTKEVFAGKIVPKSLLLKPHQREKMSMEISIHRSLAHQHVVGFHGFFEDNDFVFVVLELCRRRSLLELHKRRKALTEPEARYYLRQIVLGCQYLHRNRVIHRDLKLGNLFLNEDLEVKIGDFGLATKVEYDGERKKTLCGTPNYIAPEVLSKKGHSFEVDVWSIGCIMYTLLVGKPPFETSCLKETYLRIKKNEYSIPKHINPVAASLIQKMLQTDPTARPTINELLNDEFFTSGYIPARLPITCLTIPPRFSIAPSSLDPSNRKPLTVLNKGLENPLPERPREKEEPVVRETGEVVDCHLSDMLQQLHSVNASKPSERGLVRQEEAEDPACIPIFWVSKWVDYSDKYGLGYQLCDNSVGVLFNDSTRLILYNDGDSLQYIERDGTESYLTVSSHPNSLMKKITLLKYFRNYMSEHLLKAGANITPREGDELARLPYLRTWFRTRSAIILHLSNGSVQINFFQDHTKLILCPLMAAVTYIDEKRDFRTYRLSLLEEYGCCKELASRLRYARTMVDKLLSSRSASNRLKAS

[21] = test system: Dual specificity mitogen-activated protein kinase kinase 6 (Homo sapiens), P52564 [S207D,T211D]; experiment: Inhibition of human MKK6 S207D/T211D double mutant at 1 uM using p38-alpha KA as substrate in presence of 33P-ATP by ProQinase assay
[22] = biological target: Serine/threonine-protein kinase MARK2 (Homo sapiens) (UniProt Q7KZI7); experiment: as §1, with “His6-tagged MARK2 (2” for “GST-tagged VEGFR1 (784”, “691” for “1338”, “KKKVSRSGLYRSPSMPENLNRPR” for “KKKSPGEYVNIEFG”
[23] = biological target: Tyrosine-protein kinase Blk (Homo sapiens) (UniProt P51451); experiment: Inhibition of human BLK at 1 uM using polyEY as substrate in presence of 33P-ATP by ProQinase assay
Chain of Tyrosine-protein kinase Blk (Homo sapiens) (P51451 2-505 limits assumed): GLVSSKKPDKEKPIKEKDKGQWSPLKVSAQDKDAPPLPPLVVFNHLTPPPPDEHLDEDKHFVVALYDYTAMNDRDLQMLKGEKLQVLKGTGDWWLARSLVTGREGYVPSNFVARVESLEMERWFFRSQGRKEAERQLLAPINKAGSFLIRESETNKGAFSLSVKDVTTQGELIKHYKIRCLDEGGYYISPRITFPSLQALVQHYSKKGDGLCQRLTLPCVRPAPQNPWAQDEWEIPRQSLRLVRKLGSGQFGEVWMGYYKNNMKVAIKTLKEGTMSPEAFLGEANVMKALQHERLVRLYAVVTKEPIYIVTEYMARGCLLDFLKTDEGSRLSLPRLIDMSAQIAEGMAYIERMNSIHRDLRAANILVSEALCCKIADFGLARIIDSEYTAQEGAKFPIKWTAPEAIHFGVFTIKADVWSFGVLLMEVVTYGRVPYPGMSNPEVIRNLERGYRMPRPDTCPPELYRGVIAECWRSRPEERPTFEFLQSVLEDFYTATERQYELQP

[24] = biological target: Serine/threonine-protein kinase N2 (Homo sapiens) (UniProt Q16513); experiment: Inhibition of recombinant N-terminal His6/FLAG-tagged human PRK2 (501 to 984 residues) expressed in baculovirus infected Sf21 cells assessed as remaining activity at 1 uM using S6 peptide as substrate incubated for 30 mins in presence of [gamma-33P]ATP by filter binding method relative to control
Chain of Serine/threonine-protein kinase N2 (Homo sapiens) (Q16513 whole entry, looked up, the tested form may be a part): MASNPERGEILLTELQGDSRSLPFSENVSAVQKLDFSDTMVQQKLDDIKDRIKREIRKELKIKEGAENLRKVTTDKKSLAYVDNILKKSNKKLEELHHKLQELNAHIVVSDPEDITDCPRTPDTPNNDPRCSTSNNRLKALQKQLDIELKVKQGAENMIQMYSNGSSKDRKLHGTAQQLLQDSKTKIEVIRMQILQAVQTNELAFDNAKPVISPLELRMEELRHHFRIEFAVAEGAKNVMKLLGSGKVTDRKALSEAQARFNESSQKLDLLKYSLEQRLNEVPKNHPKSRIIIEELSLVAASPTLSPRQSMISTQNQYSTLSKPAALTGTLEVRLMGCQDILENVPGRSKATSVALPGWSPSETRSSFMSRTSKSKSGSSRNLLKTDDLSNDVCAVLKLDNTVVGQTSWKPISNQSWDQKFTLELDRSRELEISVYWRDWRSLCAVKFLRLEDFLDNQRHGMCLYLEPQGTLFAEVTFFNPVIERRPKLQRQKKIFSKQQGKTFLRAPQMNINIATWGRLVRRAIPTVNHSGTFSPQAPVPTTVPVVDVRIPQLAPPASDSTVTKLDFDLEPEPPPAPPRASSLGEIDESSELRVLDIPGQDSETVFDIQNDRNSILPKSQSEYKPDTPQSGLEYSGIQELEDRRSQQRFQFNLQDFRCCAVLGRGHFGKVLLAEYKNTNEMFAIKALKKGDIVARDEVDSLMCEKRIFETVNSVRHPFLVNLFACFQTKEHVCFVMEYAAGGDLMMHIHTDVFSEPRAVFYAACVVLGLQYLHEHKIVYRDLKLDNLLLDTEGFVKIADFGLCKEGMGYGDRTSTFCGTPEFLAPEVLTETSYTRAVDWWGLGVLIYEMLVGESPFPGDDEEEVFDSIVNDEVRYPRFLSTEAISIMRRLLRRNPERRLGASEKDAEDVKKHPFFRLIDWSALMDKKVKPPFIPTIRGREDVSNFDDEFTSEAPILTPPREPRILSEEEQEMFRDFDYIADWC

Chain of MAP kinase-activated protein kinase 5 (Homo sapiens) (Q8IW41 whole entry, the tested form may be a part): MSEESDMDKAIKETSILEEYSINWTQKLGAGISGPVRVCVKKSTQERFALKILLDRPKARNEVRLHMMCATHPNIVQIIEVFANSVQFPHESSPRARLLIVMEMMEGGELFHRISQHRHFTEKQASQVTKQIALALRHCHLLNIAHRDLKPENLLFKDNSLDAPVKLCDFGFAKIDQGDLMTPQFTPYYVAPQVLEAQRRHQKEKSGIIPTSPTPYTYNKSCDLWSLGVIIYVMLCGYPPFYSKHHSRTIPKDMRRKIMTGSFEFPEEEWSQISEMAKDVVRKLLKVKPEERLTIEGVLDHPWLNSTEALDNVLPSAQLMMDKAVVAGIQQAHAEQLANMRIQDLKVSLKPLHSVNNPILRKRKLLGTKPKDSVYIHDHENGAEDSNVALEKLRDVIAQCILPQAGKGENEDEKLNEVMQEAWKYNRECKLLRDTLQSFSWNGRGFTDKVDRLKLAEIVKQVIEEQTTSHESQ

CC(C)(O)CNc1ncc(-c2ccnc(Nc3ccnc(Cl)c3)n2)c(CC2CC2)n1
inhibition [1]: inactive | inhibition [2]: inactive | inhibition [3]: inactive | inhibition [4]: inactive | inhibition [5]: inactive | inhibition [6]: inactive | Activity [7]: 115% | inhibition [8]: inactive | inhibition [9]: inactive | inhibition [10]: inactive | Activity [11]: 111% | inhibition [12]: inactive | inhibition [13]: inactive | inhibition [14]: inactive | IC50 [15]: > 10 µM | inhibition [16]: inactive | inhibition [17]: inactive | inhibition [18]: inactive | Activity [19]: 113% | inhibition [20]: inactive | inhibition [21]: inactive | Activity [22]: 108% | inhibition [23]: inactive | Activity [24]: 116%
